Source: ChEMBL document CHEMBL1137637, “Quinuclidine derivatives as potential antiparasitics” (Antimicrob Agents Chemother, 2007)

Columns and labels:
[1] = system: Leishmania amazonensis; test: Inhibition of sterol biosynthesis in Leishmania mexicana amazonensis promastigotes assessed as reduction in endogenous 5-dehydro episterol level at 10 uM after 96 hrs by gas-liquid chromatography; format: functional; set-up: scale not given: the % may be the effect or the level left
How it was run: (§1)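 L. mexicana promastigotes exposed to compound for 96 h. Total lipids extracted and neutral sterols separated from polar lipids by silicic acid column chromatography. Sterols analysed by TLC and by quantitative capillary gas-liquid chromatography with mass spectrometry. Composition expressed as mass % of free sterols, compared with untreated control.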

[2] = system: Trypanosoma cruzi; test: Antitrypanosomal activity against trypomastigotes of Trypanosoma cruzi Tulahuen C2C4 containing lacZ gene in rat L6 cells after 4 days by chlorophenol red-beta-D-galactopyranoside/Nonidet assay; format: functional, organism-based; conditions: Tulahuen C2C4, L6, 96 h
How it was run: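 L-6 rat myoblasts seeded at 2,000 cells/well in RPMI 1640 with 10% FBS and 2 mM L-glutamine. After 24 h, 5,000 T. cruzi Tulahuen C2C4 lacZ trypomastigotes added with serial drug dilution. Incubated at 37°C in 5% CO2 for 4 days. CPRG/Nonidet substrate added and colour read at 540 nm after 2–4 h. IC50 from sigmoidal curve. Duplicate determinations.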

[3] = system: Leishmania amazonensis; test: Antileishmanial activity against Leishmania mexicana amazonensis promastigotes by trypan blue exclusion method; format: functional, organism-based
How it was run: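 L. mexicana amazonensis promastigotes cultured in liver infusion-tryptose medium with lactalbumin and 10% FCS at 26°C, unagitated. Cultures started at 2 × 10⁶ cells/ml and drug added at 0.5–1 × 10⁷ cells/ml. Density counted by electronic particle counter and hemocytometer. Viability by trypan blue exclusion. Triplicate growth experiments.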

[4] = system: L6; test: Cytotoxicity against rat L6 cells after 72 hrs by resazurin assay; format: cell-based; conditions: L6, 72 h
How it was run: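 L-6 cells seeded at 4 × 10⁴ cells/ml in RPMI 1640 with 10% FBS and 2 mM L-glutamine. After 24 h, medium replaced with serial drug dilution and incubated for 72 h at 37°C in 5% CO2. Resazurin added for 2–4 h, fluorescence read at ex 536/em 588 nm. IC50 from sigmoidal curve. Duplicate, with an independent repeat for actives.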

[5] = system: Leishmania donovani; test: Antileishmanial activity against Leishmania donovani MHOM/ET/67/L82 axenic amastigotes after 72 hrs by resazurin assay; format: functional, organism-based; conditions: MHOM/ET/67/L82, 72 h
How it was run: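 L. donovani MHOM/ET/67/L82 amastigotes grown axenically at 37°C in synthetic minimal medium at pH 5.4 with 10% heat-inactivated FBS under 5% CO2. 1 × 10⁵ amastigotes per well with seven threefold dilutions, 30 to 0.041 μg/ml. After 72 h, resazurin added for 2–4 h more. Fluorescence read at ex 536/em 588 nm. IC50 taken from sigmoidal curve. Run in duplicate, with an independent repeat for actives.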

[6] = system: Leishmania amazonensis; test: Inhibition of sterol biosynthesis in Leishmania mexicana amazonensis promastigotes assessed as reduction in exogenous cholesterol level at 10 uM after 96 hrs by gas-liquid chromatography; format: functional; set-up: scale not given: the % may be the effect or the level left; how it was run: as §1
[7] = biological target: T1, Farnesyltransferase, putative (Leishmania major, UniProt Q4Q5W4); test: Inhibition of Leishmania major recombinant squalene synthase expressed in Escherichia coli by liquid scintillation counter
T1 sequence (Q4Q5W4 whole entry): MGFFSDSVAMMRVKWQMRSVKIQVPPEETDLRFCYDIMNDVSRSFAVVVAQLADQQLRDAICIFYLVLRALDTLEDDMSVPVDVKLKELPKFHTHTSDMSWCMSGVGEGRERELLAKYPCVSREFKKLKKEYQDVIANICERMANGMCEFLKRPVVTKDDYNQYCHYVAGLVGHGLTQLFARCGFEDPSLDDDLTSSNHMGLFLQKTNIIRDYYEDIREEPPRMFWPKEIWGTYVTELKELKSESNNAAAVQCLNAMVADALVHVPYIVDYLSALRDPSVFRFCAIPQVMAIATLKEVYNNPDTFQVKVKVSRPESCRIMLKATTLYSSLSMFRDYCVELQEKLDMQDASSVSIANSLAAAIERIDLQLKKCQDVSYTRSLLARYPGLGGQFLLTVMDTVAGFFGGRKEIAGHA
How it was run: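 Soluble E. coli extract expressing L. major SQS truncated by 16 N-terminal and 40 C-terminal residues. Buffer: 50 mM phosphate pH 7.4, 20 mM MgCl2, 5 mM CHAPS, 1% Tween 80, 10 mM DTT, BSA, 0.25 mM NADPH, and a glucose-6-phosphate/G6PDH regenerating system. Substrate 0.5 μM radiolabelled farnesyl pyrophosphate. Squalene band counted by scintillation. IC50 from hyperbolic plot of five concentrations in duplicate, usually run twice.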

[8] = system: Leishmania amazonensis; test: Inhibition of sterol biosynthesis in Leishmania mexicana amazonensis promastigotes assessed as reduction in endogenous episterol level at 10 uM after 96 hrs by gas-liquid chromatography; format: functional; set-up: scale not given: the % may be the effect or the level left; how it was run: as §1
[9] = system: Trypanosoma brucei rhodesiense; test: Trypanocidal activity against Trypanosoma brucei rhodesiense STIB 900 bloodstream form after 72 hrs by resazurin assay; format: functional, organism-based; conditions: STIB 900, 72 h
How it was run: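 T. b. rhodesiense STIB 900 bloodstream forms in MEM with 2-mercaptoethanol and 15% heat-inactivated horse serum, with serial drug dilutions. Incubated 72 h at 37°C in 5% CO2. Resazurin added for 2–4 h more, fluorescence read at ex 536/em 588 nm. IC50 from sigmoidal curve. Duplicate, with an independent repeat for actives.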

[10] = system: Plasmodium falciparum; test: Antiplasmodial activity after 48 hrs against chloroquine and pyrimethamine-resistant Plasmodium falciparum K1 in human erythrocytes by [3H]hypoxanthine uptake; format: functional, organism-based
How it was run: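 P. falciparum K1 in human red cells in RPMI 1640 with 5% Albumax, exposed to serial drug dilutions. Incubated 48 h at 37°C under reduced oxygen, then 0.5 μCi [³H]hypoxanthine per well for 24 h more. Cells harvested onto glass-fibre filters and counted by scintillation. Result expressed as % of untreated control, with IC50 from sigmoidal curve. Duplicate, plus an independent repeat for actives.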

[11] = system: Leishmania amazonensis; test: Inhibition of sterol biosynthesis in Leishmania mexicana amazonensis promastigotes assessed as reduction in endogenous cholesta-5,7,24-trien-3beta-ol level at 10 uM after 96 hrs by gas-liquid chromatography; format: functional; set-up: scale not given: the % may be the effect or the level left; how it was run: as §1

Row | SMILES | Activity [1] [%] | IC50 [2] [µM] | MIC [3] [µM] | IC50 [4] [µM] | IC50 [5] [µM] | Activity [6] [%] | IC50 [7] [µM] | Activity [8] [%] | IC50 [9] [µM] | IC50 [10] [µM] | Activity [11] [%]
1 | Nc1ccc(C#CC2(O)CN3CCC2CC3)cn1 (configuration not stated) | 75.2 | 97 | > 10 | > 370 | 10.8 | 13.2 | > 1 | 11.6 | 5.7 | > 21 | –
2 | OC1(C#Cc2ccc(Cl)nc2)CN2CCC1CC2 (configuration not stated) | 71.7 | > 114 | > 10 | > 342 | 16.3 | 20.1 | > 1 | 8.2 | 53.3 | 9.3 | –
3 | COC(=O)c1ccc(N)c(C#CC2(O)CN3CCC2CC3)c1 (configuration not stated) | 74.3 | 44.9 | > 10 | > 300 | 17.2 | 19.3 | > 1 | 6.4 | 30.8 | 10.9 | –
4 | OC[C@H]1CC2CCN1C[C@@H]2C#Cc1ccc2ccccc2c1 (some centres not stated) | 65.7 | 5.3 | > 10 | 50.4 | 12 | 23.1 | > 1 | 11.2 | 1.4 | 3 | –
5 | CCOc1ccc(C#CC2(O)CN3CCC2CC3)cc1 (configuration not stated) | 45.4 | 21.2 | > 10 | > 332 | 10.5 | 30 | – | 24.6 | 5.4 | 5.9 | –
6 | O=C(O)c1ccc(C#CC2(O)CN3CCC2CC3)cc1 (configuration not stated) | 70.9 | 90.2 | > 10 | > 332 | > 111 | 21.9 | > 100 | 7.2 | 146 | > 18.4 | –
7 | COc1ccc(C#CC2(O)CN3CCC2CC3)cc1 (configuration not stated) | 66.8 | 67.2 | > 10 | > 350 | 7 | 19.8 | > 1 | 13.4 | 18.4 | 8.2 | –
8 | OC[C@@H]1CC2CCN1C[C@@H]2C#Cc1ccc2ccccc2c1 (some centres not stated) | 68.4 | 4.7 | > 10 | 40.1 | 22.6 | 15.4 | > 1 | 9.6 | 1.1 | 2.1 | 6.6
9 | O=C(O)c1cc(C#CC2(O)CN3CCC2CC3)ccc1O (configuration not stated) | 74 | – | > 10 | – | – | 20.4 | > 1 | 5.6 | – | – | –
10 | CC(=O)c1ccc(C#CC2(O)CN3CCC2CC3)s1 (configuration not stated) | 67.8 | 72.6 | > 10 | 194 | 18.9 | 22.3 | > 1 | 9.9 | 30.3 | 10.2 | –
11 | CCCCCCCCCCCCCCCCOP(=O)([O-])OCC[N+](C)(C)C [MILTEFOSINE] | – | – | – | – | 0.338 | – | – | – | – | – | –
12 | COc1cc([C@@H]2c3cc4c(cc3[C@H](O)[C@H]3COC(=O)[C@H]23)OCO4)cc(OC)c1OC [PODOFILOX] | – | – | – | 0.014 | – | – | – | – | – | – | –
